Measured values from ChEMBL document CHEMBL1144974, “Design, synthesis, and activity of novel cis- and trans-3,6-disubstituted pyran biomimetics of 3,6-disubstituted piperidine as potential ligands for the dopamine transporter” (Bioorg Med Chem Lett, 2003).
pIC50: −log10 of the molar value.

Assays:
[1] = target: Sodium-dependent dopamine transporter (Rattus norvegicus, UniProt P23977); test: Inhibition of binding of [3H]WIN-35 428 to (DAT) dopamine transporter in rat striatum; assay type: tissue-based
Chain of Sodium-dependent dopamine transporter (P23977 whole entry): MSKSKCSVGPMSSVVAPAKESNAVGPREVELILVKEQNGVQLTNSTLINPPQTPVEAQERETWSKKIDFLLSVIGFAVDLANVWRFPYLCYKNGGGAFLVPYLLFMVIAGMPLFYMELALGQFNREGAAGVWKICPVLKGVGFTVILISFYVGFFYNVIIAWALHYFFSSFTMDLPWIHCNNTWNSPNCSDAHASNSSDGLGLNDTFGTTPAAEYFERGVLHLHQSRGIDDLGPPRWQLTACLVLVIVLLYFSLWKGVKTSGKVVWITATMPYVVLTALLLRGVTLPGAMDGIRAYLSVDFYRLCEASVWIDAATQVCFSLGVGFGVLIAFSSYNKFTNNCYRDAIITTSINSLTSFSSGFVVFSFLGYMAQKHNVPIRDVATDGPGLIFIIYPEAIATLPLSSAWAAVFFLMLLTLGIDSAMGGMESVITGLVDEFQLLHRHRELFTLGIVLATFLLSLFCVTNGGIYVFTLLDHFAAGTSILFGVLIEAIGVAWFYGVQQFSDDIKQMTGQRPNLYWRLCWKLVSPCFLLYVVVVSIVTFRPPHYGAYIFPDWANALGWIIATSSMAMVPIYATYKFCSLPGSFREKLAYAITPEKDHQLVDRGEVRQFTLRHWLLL

[2] = organism: Rattus norvegicus; test: Inhibition of [3H]DA dopamine (DA) reuptake activity; assay type: functional
[3] = target: Norepinephrine transporter (Rattus norvegicus, UniProt Q9WTR4); test: Inhibition of binding of [3H]nisoxetine to (NET) norepinephrine transporter in rat striatum; assay type: tissue-based
Chain of Norepinephrine transporter (Q9WTR4 whole entry): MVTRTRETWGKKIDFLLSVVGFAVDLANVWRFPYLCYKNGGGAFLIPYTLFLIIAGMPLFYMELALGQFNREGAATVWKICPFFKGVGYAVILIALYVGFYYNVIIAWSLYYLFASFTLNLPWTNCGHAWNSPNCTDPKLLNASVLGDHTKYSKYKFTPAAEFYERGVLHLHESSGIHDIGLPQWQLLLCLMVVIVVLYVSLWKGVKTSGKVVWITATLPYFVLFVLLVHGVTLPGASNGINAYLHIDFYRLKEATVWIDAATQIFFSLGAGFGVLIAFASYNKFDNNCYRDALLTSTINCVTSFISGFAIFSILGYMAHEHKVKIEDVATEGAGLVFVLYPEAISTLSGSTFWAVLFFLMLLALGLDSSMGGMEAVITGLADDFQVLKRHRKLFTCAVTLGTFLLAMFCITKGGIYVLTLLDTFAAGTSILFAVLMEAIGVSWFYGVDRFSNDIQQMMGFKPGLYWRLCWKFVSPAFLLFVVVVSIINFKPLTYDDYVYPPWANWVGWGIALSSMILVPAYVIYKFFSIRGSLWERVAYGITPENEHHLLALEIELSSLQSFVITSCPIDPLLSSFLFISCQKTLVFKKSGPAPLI
Procedure, shortened: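 Radioligand displacement of [3H]nisoxetine labelling NET; other binding conditions are referred to earlier work. Values are means ± SEM of three independent experiments, each assayed in triplicate.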

[4] = target: Sodium-dependent serotonin transporter (Rattus norvegicus, UniProt P31652); test: Inhibition of binding of [3H]citalopram to (SERT) serotonin transporter in rat striatum; assay type: tissue-based
Chain of Sodium-dependent serotonin transporter (P31652 whole entry): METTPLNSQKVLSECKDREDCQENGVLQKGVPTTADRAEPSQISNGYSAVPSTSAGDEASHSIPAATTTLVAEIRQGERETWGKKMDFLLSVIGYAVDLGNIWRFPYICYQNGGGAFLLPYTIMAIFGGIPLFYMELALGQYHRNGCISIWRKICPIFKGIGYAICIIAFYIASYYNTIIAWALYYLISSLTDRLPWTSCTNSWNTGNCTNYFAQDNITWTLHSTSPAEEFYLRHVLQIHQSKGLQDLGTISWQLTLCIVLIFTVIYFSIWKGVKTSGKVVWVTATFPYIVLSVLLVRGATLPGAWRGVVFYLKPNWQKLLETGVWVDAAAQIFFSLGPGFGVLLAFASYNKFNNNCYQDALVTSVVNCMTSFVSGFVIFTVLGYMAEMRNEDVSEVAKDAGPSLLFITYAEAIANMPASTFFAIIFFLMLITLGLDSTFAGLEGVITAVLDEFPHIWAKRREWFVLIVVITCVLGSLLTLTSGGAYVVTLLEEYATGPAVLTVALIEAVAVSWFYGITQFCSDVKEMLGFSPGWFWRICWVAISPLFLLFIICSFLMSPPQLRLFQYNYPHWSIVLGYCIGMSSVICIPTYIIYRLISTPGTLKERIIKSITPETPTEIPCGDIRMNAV

SMILES | pIC50 [1] | pIC50 [2] | pIC50 [3] | pIC50 [4]
COc1ccc(CNC2CCC(C(c3ccccc3)c3ccccc3)OC2)cc1 (racemic) | 7.08 | 7.23 | – | –
Fc1ccc(CNC2CCC(C(c3ccccc3)c3ccccc3)OC2)cc1 (racemic) | 6.79 | 6.81 | 6.63 | 5.73
Fc1ccc(CNC2CCC(C(c3ccccc3)c3ccccc3)NC2)cc1 (configuration not stated) | 7.49 | 7.34 | 5.99 | 5.65
O=[N+]([O-])c1ccc(CNC2CCC(C(c3ccccc3)c3ccccc3)OC2)cc1 (racemic) | 7.42 | 6.99 | – | –
Fc1ccc(CNC2CCC(C(c3ccccc3)c3ccccc3)OC2)cc1 (single isomer, unassigned) | 6.50 | – | 4.90 | 5.08
N#Cc1ccc(CNC2CCC(C(c3ccccc3)c3ccccc3)OC2)cc1 (racemic) | – | – | 5.80 | 6.06
